pEC50: −log10 of the molar value. Activity calls are given as the source filed them. The calls are words filed in the database; no cut-off is given here.

As usually defined, the pEC50 is −log10 of the EC50, conventionally taken in molar units.

The target of series [1] is T1, Peroxisome proliferator-activated receptor gamma (Homo sapiens) (UniProt P37231).
T1 sequence (whole entry): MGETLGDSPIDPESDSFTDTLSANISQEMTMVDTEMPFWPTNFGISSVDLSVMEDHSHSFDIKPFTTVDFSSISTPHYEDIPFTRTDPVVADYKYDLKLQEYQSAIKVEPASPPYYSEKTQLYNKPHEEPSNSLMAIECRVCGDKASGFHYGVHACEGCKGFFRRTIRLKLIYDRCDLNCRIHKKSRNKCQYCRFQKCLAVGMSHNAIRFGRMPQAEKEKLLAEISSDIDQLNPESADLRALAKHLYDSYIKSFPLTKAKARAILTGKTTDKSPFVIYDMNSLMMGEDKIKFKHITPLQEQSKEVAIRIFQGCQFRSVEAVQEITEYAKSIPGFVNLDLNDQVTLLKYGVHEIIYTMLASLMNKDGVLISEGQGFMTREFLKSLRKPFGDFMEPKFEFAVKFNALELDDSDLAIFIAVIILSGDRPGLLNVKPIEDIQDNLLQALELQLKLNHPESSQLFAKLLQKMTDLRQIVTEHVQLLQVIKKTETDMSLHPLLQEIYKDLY
Briefly: Selective modulation of PPARgamma in human HepG2 cells assessed as induction of adiponectin mRNA expression at 1 uM measured after 12 hrs by qPCR analysis. In kind it is cell-based. Summed up:
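HepG2 cells were incubated with test compound at 1 µM. mRNA of the PPARγ target genes adiponectin and ANGPTL4 was quantified. Mean±S.E.M., n≥3.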

The target of series [2] is T2, Peroxisome proliferator-activated receptor gamma (Homo sapiens, UniProt P37231).
T2 sequence (P37231 whole entry): T1 sequence (whole entry)
Kind of series: Partial agonist activity at recombinant N-terminal GFP-fused PPARgamma LBD (unknown origin) assessed as increase in biotinylated-CBP peptide recruitment measured after 2 hrs by HTRF assay. Summed up: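 Cell-free HTRF assay of CBP coactivator recruitment to recombinant PPARγ protein.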
On the technique in general: TR-FRET usually uses a lanthanide donor and a delayed reading to cut background.

Series [3] addresses T3, Bile acid receptor (Homo sapiens) (UniProt Q96RI1).
T3 sequence (whole entry): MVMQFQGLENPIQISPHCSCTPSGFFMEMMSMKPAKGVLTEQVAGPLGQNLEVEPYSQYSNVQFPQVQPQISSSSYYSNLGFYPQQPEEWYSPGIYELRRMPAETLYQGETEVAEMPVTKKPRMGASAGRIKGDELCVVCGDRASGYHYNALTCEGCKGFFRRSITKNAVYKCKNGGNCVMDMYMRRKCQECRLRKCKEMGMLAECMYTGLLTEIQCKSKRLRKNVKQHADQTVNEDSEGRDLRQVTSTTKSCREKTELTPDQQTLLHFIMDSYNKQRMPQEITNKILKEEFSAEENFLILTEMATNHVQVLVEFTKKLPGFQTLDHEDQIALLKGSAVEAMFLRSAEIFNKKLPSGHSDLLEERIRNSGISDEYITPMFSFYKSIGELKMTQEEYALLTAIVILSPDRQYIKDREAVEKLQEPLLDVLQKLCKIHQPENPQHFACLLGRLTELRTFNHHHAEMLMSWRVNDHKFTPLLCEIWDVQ
Kind of series: Agonist activity at FXR (unknown origin) at 10 uM.

The target of series [4] is Retinoic acid receptor (Homo sapiens) (UniProt P13631+P10826+P10276). Kind of series: Agonist activity at RAR (unknown origin) at 10 uM. Format: protein assay.
Series [5] is described as follows: Partial agonist activity at recombinant PPARgamma LBD/N-terminal GFP-fused RXRalpha mutant LBD (unknown origin) assessed as increase in biotinylated-CBP peptide recruitment measured after 2 hrs by HTRF assay. Also on record: species or system Homo sapiens. An outline of the steps:
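Cell-free HTRF assay of coactivator peptide recruitment (CBP or SRC-1) to the recombinant PPARγ:RXRα heterodimer.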

The target in series [6] is T4, Peroxisome proliferator-activated receptor delta (Homo sapiens, UniProt Q03181).
T4 sequence (Q03181 whole entry): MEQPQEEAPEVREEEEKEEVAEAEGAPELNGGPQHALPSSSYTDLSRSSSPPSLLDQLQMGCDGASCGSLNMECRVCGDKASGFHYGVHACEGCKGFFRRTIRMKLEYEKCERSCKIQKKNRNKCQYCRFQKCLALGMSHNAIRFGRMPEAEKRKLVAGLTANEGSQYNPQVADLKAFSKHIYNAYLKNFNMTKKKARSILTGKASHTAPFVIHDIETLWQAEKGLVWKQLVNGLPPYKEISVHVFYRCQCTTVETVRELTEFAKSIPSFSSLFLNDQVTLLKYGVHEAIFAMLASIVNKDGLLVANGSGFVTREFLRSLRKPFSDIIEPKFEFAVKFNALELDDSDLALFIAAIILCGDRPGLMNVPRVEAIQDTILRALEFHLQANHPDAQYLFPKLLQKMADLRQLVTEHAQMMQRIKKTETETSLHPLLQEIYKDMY
Briefly: Partial agonist activity at Gal4-fused PPARdelta LBD (unknown origin) expressed in HEK293T cells after 14 to 16 hrs by dual-Glo luciferase assay. In kind it is cell-based. An outline of the steps: (§1)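 Gal4 hybrid reporter assay in transiently transfected HEK293T cells. Constructs fuse the yeast Gal4 DNA-binding domain to the human receptor LBD. Firefly luciferase is the reporter. Constitutive renilla luciferase monitors transfection efficiency and toxicity. EC50 and maximal relative activation are reported as mean±S.E.M., n≥3.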

Series [7] concerns the target T2, Peroxisome proliferator-activated receptor gamma. Briefly: Partial agonist activity at recombinant N-terminal GFP-fused PPARgamma LBD (unknown origin) assessed as increase in biotinylated-SRC1 peptide recruitment measured after 2 hrs by HTRF assay.
Series [8] concerns the target Liver X receptor (Homo sapiens) (UniProt Q13133+P55055). Briefly: Agonist activity at LXR (unknown origin) at 10 uM. In kind it is protein assay.
Series [9] is described as follows: Stability in Sprague-Dawley rat liver microsomes assessed as parent compound remaining at 10 uM after 60 mins by HPLC analysis. The following applies: read-out: Stability. Format: ADME, Microsome. Summed up: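 Incubation with rat liver microsomes, measuring compound remaining after 60 minutes.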
Background: Liver microsomes are a subcellular fraction often used to study metabolism.

For series [10], the target named is T5, Peroxisome proliferator-activated receptor alpha (Homo sapiens) (UniProt Q07869).
T5 sequence (whole entry): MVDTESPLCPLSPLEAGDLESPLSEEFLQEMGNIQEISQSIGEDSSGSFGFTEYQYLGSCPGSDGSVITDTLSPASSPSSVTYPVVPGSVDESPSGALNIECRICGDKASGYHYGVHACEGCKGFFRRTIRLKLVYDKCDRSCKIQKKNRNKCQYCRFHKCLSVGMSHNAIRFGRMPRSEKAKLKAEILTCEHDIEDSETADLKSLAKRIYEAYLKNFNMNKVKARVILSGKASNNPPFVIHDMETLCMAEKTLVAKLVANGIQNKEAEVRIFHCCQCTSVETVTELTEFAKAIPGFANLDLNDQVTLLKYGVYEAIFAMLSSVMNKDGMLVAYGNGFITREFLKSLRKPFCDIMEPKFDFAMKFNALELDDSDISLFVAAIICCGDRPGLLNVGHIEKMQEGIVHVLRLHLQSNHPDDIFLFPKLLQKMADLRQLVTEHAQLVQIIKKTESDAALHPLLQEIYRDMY
Kind of series: Partial agonist activity at Gal4-fused PPARalpha LBD (unknown origin) expressed in HEK293T cells after 14 to 16 hrs by dual-Glo luciferase assay relative to GW7647. In kind it is cell-based. An outline of the steps: as §1

Chain of Retinoic acid receptor (Homo sapiens) (P10276 whole entry, looked up, the tested form may be a part): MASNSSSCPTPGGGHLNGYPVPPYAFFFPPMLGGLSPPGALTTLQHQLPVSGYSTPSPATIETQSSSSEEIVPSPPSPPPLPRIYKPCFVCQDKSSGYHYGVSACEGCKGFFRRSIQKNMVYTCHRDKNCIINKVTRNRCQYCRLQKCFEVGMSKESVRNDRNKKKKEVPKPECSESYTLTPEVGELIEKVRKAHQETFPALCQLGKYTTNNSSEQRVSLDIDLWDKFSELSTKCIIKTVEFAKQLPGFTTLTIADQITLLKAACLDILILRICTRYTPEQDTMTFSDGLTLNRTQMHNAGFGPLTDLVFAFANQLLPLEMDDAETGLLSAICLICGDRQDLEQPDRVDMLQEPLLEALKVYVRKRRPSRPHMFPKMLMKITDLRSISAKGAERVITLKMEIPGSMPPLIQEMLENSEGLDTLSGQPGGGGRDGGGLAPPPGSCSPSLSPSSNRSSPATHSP
Chain of Retinoic acid receptor (Homo sapiens) (P10826 whole entry, looked up, the tested form may be a part): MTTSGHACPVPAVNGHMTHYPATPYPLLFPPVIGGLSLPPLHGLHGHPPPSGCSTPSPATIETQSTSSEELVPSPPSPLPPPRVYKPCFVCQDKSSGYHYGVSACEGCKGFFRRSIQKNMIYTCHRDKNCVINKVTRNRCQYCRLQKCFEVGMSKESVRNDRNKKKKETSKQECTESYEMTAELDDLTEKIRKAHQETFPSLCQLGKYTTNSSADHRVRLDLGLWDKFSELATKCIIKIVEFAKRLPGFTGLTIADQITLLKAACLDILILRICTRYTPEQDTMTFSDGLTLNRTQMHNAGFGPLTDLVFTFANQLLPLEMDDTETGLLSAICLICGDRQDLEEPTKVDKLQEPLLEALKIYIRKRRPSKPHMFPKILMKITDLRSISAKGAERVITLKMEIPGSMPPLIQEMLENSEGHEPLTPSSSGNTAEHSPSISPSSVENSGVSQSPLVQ
Chain of Retinoic acid receptor (Homo sapiens) (P13631 whole entry, looked up, the tested form may be a part): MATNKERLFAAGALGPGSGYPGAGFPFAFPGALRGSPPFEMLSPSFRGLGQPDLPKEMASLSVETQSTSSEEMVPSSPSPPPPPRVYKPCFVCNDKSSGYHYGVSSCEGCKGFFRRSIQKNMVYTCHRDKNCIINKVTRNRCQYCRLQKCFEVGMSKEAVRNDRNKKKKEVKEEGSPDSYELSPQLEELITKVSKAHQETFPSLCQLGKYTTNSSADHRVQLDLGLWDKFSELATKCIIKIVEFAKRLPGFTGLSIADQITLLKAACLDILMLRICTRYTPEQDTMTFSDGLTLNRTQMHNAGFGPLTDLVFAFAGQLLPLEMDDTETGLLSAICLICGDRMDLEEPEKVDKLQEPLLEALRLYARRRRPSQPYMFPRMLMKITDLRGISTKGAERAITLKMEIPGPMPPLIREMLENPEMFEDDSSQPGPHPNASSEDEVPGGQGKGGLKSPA

In the case of `CCCCCCC(Sc1nc2ccc(NS(=O)(=O)c3ccc(Cl)cc3Cl)cc2s1)C(=O)O` (stereo not given), the result in series [1] was Active. In addition, the pEC50 in series [2] was 6.71; in series [5] it was 6.36; in [6] it was 6.40; in [7] it was 6.97. For the same compound, the outcome in series [3], in series [4] and in series [8] was inactive. In series [9], the remaining at 1 h, 10 µM stood at 80%. In series [10], this compound returned a max activation of 29%.

These data come from ChEMBL document CHEMBL4354876, “A Selective Modulator of Peroxisome Proliferator-Activated Receptor γ with an Unprecedented Binding Mode” (J Med Chem, 2020).
